The values that follow come from ChEMBL document CHEMBL1150398, “Design and synthesis of 7-alkoxy-4-heteroarylamino-3-quinolinecarbonitriles as dual inhibitors of c-Src kinase and nitric oxide synthase” (Bioorg Med Chem, 2008).

Experiment [1] concerns the target T1, Nitric oxide synthase, inducible (Mus musculus, UniProt P29477).
T1 sequence (P29477 whole entry): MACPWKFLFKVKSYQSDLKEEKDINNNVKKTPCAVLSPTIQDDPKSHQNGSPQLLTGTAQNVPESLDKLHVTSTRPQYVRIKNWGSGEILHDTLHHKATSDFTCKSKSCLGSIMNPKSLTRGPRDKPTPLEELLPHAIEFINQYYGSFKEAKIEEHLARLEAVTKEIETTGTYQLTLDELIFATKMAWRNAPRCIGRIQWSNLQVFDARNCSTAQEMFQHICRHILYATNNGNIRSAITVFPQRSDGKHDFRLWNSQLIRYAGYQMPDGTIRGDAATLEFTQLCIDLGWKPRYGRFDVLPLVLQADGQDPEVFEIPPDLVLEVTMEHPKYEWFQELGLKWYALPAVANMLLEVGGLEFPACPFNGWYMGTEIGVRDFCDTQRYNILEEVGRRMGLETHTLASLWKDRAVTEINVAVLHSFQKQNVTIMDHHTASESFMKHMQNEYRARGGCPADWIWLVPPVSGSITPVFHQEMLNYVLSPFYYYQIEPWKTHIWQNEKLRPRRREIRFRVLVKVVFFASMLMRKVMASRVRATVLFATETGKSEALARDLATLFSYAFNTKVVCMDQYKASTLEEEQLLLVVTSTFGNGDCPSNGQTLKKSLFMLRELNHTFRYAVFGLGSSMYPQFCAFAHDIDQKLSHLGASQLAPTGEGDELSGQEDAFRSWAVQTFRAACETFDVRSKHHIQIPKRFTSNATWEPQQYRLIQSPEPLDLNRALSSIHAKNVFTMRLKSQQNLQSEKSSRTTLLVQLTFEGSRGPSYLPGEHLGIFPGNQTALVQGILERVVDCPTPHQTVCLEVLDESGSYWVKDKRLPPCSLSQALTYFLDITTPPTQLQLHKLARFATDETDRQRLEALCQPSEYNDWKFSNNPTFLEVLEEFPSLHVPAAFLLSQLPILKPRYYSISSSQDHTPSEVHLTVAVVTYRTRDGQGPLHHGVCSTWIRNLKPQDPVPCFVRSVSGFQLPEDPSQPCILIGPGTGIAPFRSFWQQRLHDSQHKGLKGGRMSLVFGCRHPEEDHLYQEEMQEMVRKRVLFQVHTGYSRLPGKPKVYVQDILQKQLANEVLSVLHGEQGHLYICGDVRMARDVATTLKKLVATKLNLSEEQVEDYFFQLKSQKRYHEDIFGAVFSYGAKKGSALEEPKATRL
The experiment can be described thus: Inhibition of inducible nitric oxide synthetase in LPS-stimulated mouse ANA1 macrophages. An outline of the steps: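 ANA-1 macrophages grown in DMEM with 10% heat-inactivated FBS and 2 mM L-glutamine, 37 °C, 5% CO₂, 10⁵ cells/mL prepared the day before. Cells stimulated with LPS for 24 h, collected, then given assay buffer, L-arginine substrate and DAF-FM DA tracer. Reaction started with 0.1 mM NADPH, 37 °C 30 min, washed, fluorescence read. Triplicate, mean of three.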

Experiment [2] concerns the target T2, Proto-oncogene tyrosine-protein kinase Src (Homo sapiens, UniProt P12931). The experiment can be described thus: Inhibition of human recombinant cSrc by ELISA. On the technique in general: ELISA stands for enzyme-linked immunosorbent assay.
The target of experiment [3] is T2, Proto-oncogene tyrosine-protein kinase Src. The experiment can be described thus: Inhibition of human recombinant cSrc by fluorescence polarization assay.
The next experiment has as its system HT-29. In words: Antiproliferative activity against human HT29 cells after 48 hrs by sulforhodamine B assay. The note with it: HT-29, 48 h; for CC50: read-out: LC50 (the source's name). The experiment is classed as functional, cell-based. In a few lines:
(§1)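 SRB assay: cells plated in 96-well plates, mostly at 20,000 cells/well, pre-incubated 24 h without drug. Compounds added in 10-fold dilutions from highest soluble concentration, 48 h further incubation. Cells fixed in situ, washed, dried, SRB stained; proliferation inhibition from change in total optical density after 48 h treatment.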
A general note: Sulforhodamine B stains cellular protein and so reports cell mass.

Another experiment deals with HepG2. The experiment can be described thus: Antiproliferative activity against human HepG2 cells after 48 hrs by sulforhodamine B assay. Type of experiment: functional, cell-based. The note with it: HepG2, 48 h; for CC50: read-out: LC50 (the source's name). An outline of the steps: as §1

T2 sequence (P12931 2-536 limits assumed): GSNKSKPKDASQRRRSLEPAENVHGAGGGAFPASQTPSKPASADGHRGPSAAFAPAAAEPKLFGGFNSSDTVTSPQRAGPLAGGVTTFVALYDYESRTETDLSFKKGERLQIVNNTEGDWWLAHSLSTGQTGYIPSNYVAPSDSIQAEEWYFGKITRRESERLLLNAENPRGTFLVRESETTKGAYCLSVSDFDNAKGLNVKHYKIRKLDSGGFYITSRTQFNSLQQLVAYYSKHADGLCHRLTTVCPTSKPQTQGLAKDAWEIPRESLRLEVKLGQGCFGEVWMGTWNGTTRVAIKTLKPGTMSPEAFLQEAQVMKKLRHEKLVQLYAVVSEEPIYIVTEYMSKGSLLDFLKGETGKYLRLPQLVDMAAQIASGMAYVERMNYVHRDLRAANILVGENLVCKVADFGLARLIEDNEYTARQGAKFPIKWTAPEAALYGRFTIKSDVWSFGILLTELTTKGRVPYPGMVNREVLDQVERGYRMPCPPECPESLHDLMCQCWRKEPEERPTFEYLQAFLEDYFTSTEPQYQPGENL

With `Cc1ccc2nc(Nc3c(C#N)cnc4cc(OCCCN5CCN(C)CC5)c(C)cc34)sc2c1`, in experiment [1], the IC50 stood at 12.7 µM.
In experiment [1], `Cc1cc2c(Nc3nc4ccccc4s3)c(C#N)cnc2cc1OCCCN1CCOCC1` showed an IC50 of 139 µM.
Still for that read-out and setting: the figure for `Cc1cc2c(Nc3nc4ccccc4s3)c(C#N)cnc2cc1OCCCN1CCCCC1` is 412 µM; for `COc1cc2c(Nc3nc4ccc(OC(F)(F)F)cc4s3)c(C#N)cnc2cc1OCCCN1CCN(C)CC1` it is 65.6 µM.
Consider `COc1cc2c(Nc3nc4ccccc4s3)c(C#N)cnc2cc1OCCN1CCOCC1`, for which the values for the IC50 in experiment [2] and in experiment [1] were more than 1 µM and 26.7 µM, respectively.
Consider `COc1cc2c(Nc3nc4ccccc4s3)c(C#N)cnc2cc1OCCCN1CCN(C)CC1`, for which the IC50 in experiment [1] was 98 µM.
The same measure, in the same setting: the figure for `COc1cc2c(Nc3nc4ccccc4s3)c(C#N)cnc2cc1OCCN1CCN(C)CC1` is 2.18 µM; for `COc1cc2c(Nc3nc4ccccc4s3)c(C#N)cnc2cc1OCCN1CCCCC1` it is 44.8 µM; for `Cc1cc2c(Nc3nc4ccc(OC(F)(F)F)cc4s3)c(C#N)cnc2cc1OCCCN1CCN(C)CC1` it is 16.3 µM.
In turn, `Cc1cc2c(Nc3ccccn3)c(C#N)cnc2cc1OCCCN1CCN(C)CC1` registered an IC50 in experiment [1] of 18.6 µM.
Take `Cc1cc2c(Nc3nc4ccccc4[nH]3)c(C#N)cnc2cc1OCCCN1CCN(C)CC1`: the values for the 50% inhibitory concentration (IC50) in experiment [3] and in experiment [1] were more than 1 µM and 15.5 µM, respectively.
`COc1cc2c(Nc3nc4ccccc4[nH]3)c(C#N)cnc2cc1OCCCN1CCN(C)CC1` showed an IC50 in experiment [1] of 18.1 µM.
In turn, `Cc1ccc2nc(Nc3c(C#N)cnc4cc(OCCCN5CCCCC5)c(C)cc34)sc2c1` displayed an IC50 in experiment [1] of 313 µM. For the same molecule, in the experiment with HT-29, halving of growth (GI50) required 5.59 µM, the IC50 stood at 6.58 µM, the total growth inhibition concentration (TGI) was more than 10 µM and the CC50 is more than 10 µM. In the experiment on HepG2, growth was halved (GI50) at 4.85 µM, the IC50 is 7.61 µM, total growth inhibition (TGI) required 9.25 µM and the CC50 was more than 10 µM.
`Nc1nccs1` [AMINOTHIAZOLE] showed an IC50 in experiment [1] of 18 µM.
For the molecule `COc1cc(Nc2c(C#N)cnc3cc(OCCCN4CCN(C)CC4)c(OC)cc23)c(Cl)cc1Cl` [BOSUTINIB], in the experiment on HT-29, growth was halved (GI50) at 1.17 µM, the IC50 was found to be 3.87 µM, the TGI came out at 6.5 µM and the CC50 is more than 10 µM. For the same molecule, in the experiment on HepG2, the GI50 worked out at 1.15 µM, the 50% inhibitory concentration (IC50) is 3.91 µM, the concentration for total growth inhibition (TGI) stood at 7.66 µM and the CC50 was more than 10 µM.
`N=C(N)NOCC[C@H](N)C(=O)O` [CANAVANINE] displayed a half-inhibitory concentration (IC50) in experiment [1] of 60 µM.

The term IC50 denotes the midpoint of a concentration-inhibition curve. As a reminder, the GI50 is the concentration giving 50% growth inhibition. Low values mean more potent growth inhibition, high ones less potent growth inhibition. As a reminder, the TGI is the concentration giving total growth inhibition. Low readings indicate more potent growth arrest, high ones less potent growth arrest.
